Data as given in ChEMBL document CHEMBL1155812, “Functionalized pyrrolidine inhibitors of human type II alpha-mannosidases as anti-cancer agents: optimizing the fit to the active site” (Bioorg Med Chem, 2008).
Each block holds one compound with its values, some of them ahead of it. Calls of active or inactive are those of the source. No cut-off for these calls is given here.

Experiments:
[1] = molecular target: T1, Lysosomal alpha-mannosidase (Homo sapiens, UniProt O00754); assay: Inhibition of alpha-mannosidase in human LN18 cells; assay type: cell-based
T1 sequence (O00754 whole entry): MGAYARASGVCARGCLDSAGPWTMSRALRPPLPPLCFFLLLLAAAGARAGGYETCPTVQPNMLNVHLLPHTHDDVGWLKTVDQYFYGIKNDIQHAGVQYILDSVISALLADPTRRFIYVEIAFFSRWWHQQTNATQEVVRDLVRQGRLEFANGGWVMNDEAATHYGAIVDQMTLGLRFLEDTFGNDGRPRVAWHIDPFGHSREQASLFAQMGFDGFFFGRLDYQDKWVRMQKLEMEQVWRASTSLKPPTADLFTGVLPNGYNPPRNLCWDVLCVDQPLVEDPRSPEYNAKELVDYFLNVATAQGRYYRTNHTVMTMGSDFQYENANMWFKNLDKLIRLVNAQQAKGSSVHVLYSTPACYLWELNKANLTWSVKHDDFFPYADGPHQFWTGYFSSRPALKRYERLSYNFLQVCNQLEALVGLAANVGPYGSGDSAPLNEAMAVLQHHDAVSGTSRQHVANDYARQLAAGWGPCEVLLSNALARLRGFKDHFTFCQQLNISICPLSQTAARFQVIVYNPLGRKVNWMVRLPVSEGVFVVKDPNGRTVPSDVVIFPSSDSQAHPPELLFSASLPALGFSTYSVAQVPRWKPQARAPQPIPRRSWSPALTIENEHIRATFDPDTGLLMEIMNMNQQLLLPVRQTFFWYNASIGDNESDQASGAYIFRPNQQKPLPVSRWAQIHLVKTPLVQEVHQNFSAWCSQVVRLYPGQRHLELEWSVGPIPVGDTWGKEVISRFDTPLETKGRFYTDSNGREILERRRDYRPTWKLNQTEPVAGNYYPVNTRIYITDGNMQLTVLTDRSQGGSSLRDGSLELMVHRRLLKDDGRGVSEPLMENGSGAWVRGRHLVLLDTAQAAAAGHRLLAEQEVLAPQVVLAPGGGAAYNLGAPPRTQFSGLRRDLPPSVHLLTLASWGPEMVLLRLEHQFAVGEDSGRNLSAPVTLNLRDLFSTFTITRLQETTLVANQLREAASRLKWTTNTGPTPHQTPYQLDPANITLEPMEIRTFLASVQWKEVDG
Summary of the method: (§1)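 Cell layers extracted in pH 5.0 phosphate buffer with 0.1% Triton X-100. Extracts were preincubated with increasing inhibitor concentrations (30 min, 37 °C), then given 4-methylumbelliferyl-α-D-mannopyranoside (150 µM final). Fluorescence increase (ex 360/em 460 nm) followed for 30 min at 37 °C. KM was determined first; IC50 and Ki were derived graphically. Swainsonine served as reference.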

[2] = Growth inhibition of human HCEC after 24 hrs by MTT assay; assay type: cell-based; details: for Activity: human, hcec
Summary of the method: (§2)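 Cells seeded 2 days before in the same medium (glioblastoma lines in DMEM 4.5 g/l glucose, 5% FCS; HCEC with 10% FCS), then exposed to increasing concentrations for 24 h. MTT (5 mg/ml in PBS) was added without medium change for 2 h at 37 °C. Formazan was dissolved in isopropanol-HCl and read at 540 nm. Growth inhibition is the ratio of MTT reduction, treated to untreated. Triplicate wells.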

[3] = Inhibition of jack bean alpha-mannosidase; design: species or system Canavalia ensiformis
Summary of the method: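 Jack bean enzyme (0.01–0.5 U/mL) preincubated 5 min at 20 °C with inhibitor, then reacted 20 min at 37 °C with increasing 4-nitrophenyl-α-D-mannopyranoside at pH 5.5. Stopped with 0.2 M borate pH 9.8; 4-nitrophenolate read at 410 nm. IC50 found graphically, or Ki and inhibition type from Lineweaver–Burk plots.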

LN-18 = assay: (§3) Growth inhibition of human LN18 cells after 24 hrs by MTT assay; assay type: functional, cell-based; summary of the method: as §2
[4] = molecular target: T1, Lysosomal alpha-mannosidase; assay: Inhibition of alpha-mannosidase in human HCEC; assay type: cell-based; summary of the method: as §1
LNZ308 [5] = assay: (§4) Growth inhibition of human LNZ308 cells after 24 hrs by MTT assay; assay type: functional, cell-based; summary of the method: as §2
[6] = molecular target: T1, Lysosomal alpha-mannosidase; assay: Inhibition of alpha-mannosidase in human LNZ308 cells; assay type: cell-based; summary of the method: as §1
[7] = Growth inhibition of human LNZ308 cells at 300 uM after 24 hrs by MTT assay; assay type: functional; details: LNZ308, 24 h, read-out: GI; summary of the method: as §2
[8] = Growth inhibition of human LN18 cells at 300 uM after 24 hrs by MTT assay; assay type: functional; details: LN-18, 24 h, read-out: GI; summary of the method: as §2
[9] = Growth inhibition of human HCEC at 300 uM after 24 hrs by MTT assay; assay type: cell-based; details: HCEC cells, read-out: GI; summary of the method: as §2
LNZ308 [10] = assay: Decrease in incorporation of [3H]Mann into TCA-precipitable high molecular weight cellular molecule in human LNZ308 cells at 200 uM after 14 hrs; assay type: functional, cell-based
Summary of the method: (§5)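 Cells given 200 µM inhibitor together with [2,3,4,5-3H]-L-Leu or [2,6-3H]-D-Mann (0.4 µCi/ml final). LNZ308 were seeded 10 h before a 14 h exposure; HCEC were exposed for 6 h. Incorporation measured by 10% TCA precipitation, solubilization in 0.1 N NaOH and beta counting. The Mann/Leu ratio of decrease, treated vs. control, was calculated. Triplicate wells, means ± SD.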

HCEC = assay: Decrease in incorporation of [3H]Mann into TCA-precipitable high molecular weight cellular molecule in human HCEC at 200 uM after 6 hrs; assay type: functional, cell-based; summary of the method: as §5
[11] = as §3; assay type: functional, cell-based; details: LN-18, 24 h; summary of the method: as §2
[12] = as §4; assay type: functional, cell-based; details: LNZ308, 24 h; summary of the method: as §2
[13] = Growth inhibition of melanoma cells; assay type: functional, cell-based; details: Melanoma tumor cell line
[14] = Inhibition of drosophila golgi alpha-mannosidase 2
Summary of the method: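 It was preincubated 30 min at 20 °C with inhibitor added in DMSO, then given p-nitrophenyl α-mannopyranoside, all at 10% final DMSO and 20 °C. Timed aliquots were stopped with equal-volume 0.5 M sodium carbonate and read at A405. Ki was fitted by nonlinear regression on the linear portion of the time course.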

SMILES: CN1C(=O)[C@H](O)[C@H](O)[C@H]1CN[C@@H](CO)c1ccccc1
- IC50 [1]: 2 µM
- Ki [1]: 3.2 µM
- Activity [2]: Not Active
- Ki [3]: 0.206 µM
- Activity (LN-18): inactive
- IC50 [4]: 0.5 µM
- Ki [4]: 0.67 µM
- Activity (LNZ308 [5]): inactive
- IC50 [6]: 0.5 µM
- Ki [6]: 0.55 µM

SMILES: O=C1N[C@H](CN[C@@H](CO)c2ccccc2)[C@@H](O)[C@H]1O
- IC50 [1]: 350 µM
- Activity [2]: Not Active
- Ki [3]: 4 µM
- Activity (LN-18): inactive
- IC50 [4]: 75 µM
- Activity (LNZ308 [5]): inactive
- IC50 [6]: 50 µM

SMILES: O[C@H]1[C@H]2[C@H](O)CCCN2C[C@H]1O [TRIDOLGOSIR]
- IC50 [1]: 0.05 µM
- IC50 [14]: 0.04 µM
- Ki [14]: 0.02 µM
- IC50 [3]: 0.04 µM
- Ki [3]: 0.155 µM
- IC50 [4]: 0.01 µM
- IC50 [6]: 0.02 µM

Second part, led by results:

- IC50 [1]: 750 µM
- IC50 [4]: 75 µM
- IC50 [6]: 150 µM
SMILES: O=C(OC[C@H](NC[C@H]1NC(=O)[C@H](O)[C@@H]1O)c1ccccc1)c1ccc(Br)cc1
- inhibition of growth at 300 µM [7]: 51%
- inhibition of growth at 300 µM [8]: 59%
- inhibition at 24 h, 300 µM [9]: 85%

- IC50 [1]: 75 µM
- IC50 [4]: 0.75 µM
- IC50 [6]: 7.5 µM
SMILES: CN1C(=O)[C@H](O)[C@H](O)[C@H]1CN[C@@H](COC(=O)c1ccc(Br)cc1)c1ccccc1
- Activity (LNZ308 [10]): Active
- Activity (HCEC): Active
- IC50 ([2]; Homo sapiens, HCEC): 100 µM
- IC50 [11]: 145 µM
- IC50 [12]: 175 µM

- IC50 [1]: 200 µM
- IC50 [4]: 75 µM
- IC50 [6]: 75 µM
SMILES: O=C(OC[C@H](NC[C@H]1NC[C@H](O)[C@@H]1O)c1ccccc1)c1ccc(Br)cc1
- IC50 [13]: 125 µM

- IC50 [1]: 50 µM
- Ki [1]: 32.5 µM
- IC50 [14]: 80 µM
- Ki [14]: 67 µM
- IC50 [4]: 25 µM
- Ki [4]: 23.3 µM
- IC50 [6]: 50 µM
- Ki [6]: 41.5 µM
SMILES: OC[C@H](NC[C@H]1NC[C@H](O)[C@@H]1O)c1ccccc1
